Measurements reported in ChEMBL document CHEMBL1148731, “An integrated computational approach to the phenomenon of potent and selective inhibition of aurora kinases B and C by a series of 7-substituted indirubins” (J Med Chem, 2007).

Tests used:
Aurora kinase C = target: T1, Aurora kinase C (Homo sapiens, UniProt Q9UQB9); experiment: Inhibition of human recombinant aurora C kinase
T1 sequence (Q9UQB9 whole entry): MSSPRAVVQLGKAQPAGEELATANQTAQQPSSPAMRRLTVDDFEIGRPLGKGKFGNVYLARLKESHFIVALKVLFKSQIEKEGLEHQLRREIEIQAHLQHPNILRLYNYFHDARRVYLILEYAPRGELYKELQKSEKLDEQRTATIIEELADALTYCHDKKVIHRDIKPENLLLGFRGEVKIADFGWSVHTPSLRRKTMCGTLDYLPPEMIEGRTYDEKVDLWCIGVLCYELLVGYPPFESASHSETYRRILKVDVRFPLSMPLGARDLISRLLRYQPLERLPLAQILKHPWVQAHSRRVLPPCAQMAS
Procedure, shortened: (§1)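 Recombinant human Aurora kinase (A, B or C); myelin basic protein substrate (1 mg/mL) with 15 µM [γ-33P]ATP in buffer C (25 mM Mops pH 7.2, 60 mM β-glycerophosphate, 15 mM p-nitrophenylphosphate, 5 mM EGTA, 15 mM MgCl2, 1 mM DTT, 1 mM vanadate, 1 mM phenylphosphate), 30 min at 30 °C. Stopped by spotting on P81 paper, washed in 1% phosphoric acid, scintillation counted. IC50 from dose-response curves over various concentrations.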

Aurora kinase A = target: T2, Aurora kinase A (Homo sapiens, UniProt O14965); experiment: Inhibition of human recombinant aurora A kinase
T2 sequence (O14965 whole entry): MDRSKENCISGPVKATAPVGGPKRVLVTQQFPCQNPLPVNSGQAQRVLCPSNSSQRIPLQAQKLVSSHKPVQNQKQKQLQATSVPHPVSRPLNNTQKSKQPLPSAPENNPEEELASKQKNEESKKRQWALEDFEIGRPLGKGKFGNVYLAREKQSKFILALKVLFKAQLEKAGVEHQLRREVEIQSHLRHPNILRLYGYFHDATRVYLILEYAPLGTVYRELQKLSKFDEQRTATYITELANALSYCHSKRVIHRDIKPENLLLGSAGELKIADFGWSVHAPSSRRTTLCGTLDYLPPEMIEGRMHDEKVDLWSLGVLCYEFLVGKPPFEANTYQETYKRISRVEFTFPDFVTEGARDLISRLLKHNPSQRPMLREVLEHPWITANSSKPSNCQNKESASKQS

Aurora kinase B = Aurora kinase B (Homo sapiens, UniProt Q96GD4); experiment: Inhibition of human recombinant aurora B kinase; procedure, shortened: as §1
Chain of Aurora kinase B (Q96GD4 whole entry): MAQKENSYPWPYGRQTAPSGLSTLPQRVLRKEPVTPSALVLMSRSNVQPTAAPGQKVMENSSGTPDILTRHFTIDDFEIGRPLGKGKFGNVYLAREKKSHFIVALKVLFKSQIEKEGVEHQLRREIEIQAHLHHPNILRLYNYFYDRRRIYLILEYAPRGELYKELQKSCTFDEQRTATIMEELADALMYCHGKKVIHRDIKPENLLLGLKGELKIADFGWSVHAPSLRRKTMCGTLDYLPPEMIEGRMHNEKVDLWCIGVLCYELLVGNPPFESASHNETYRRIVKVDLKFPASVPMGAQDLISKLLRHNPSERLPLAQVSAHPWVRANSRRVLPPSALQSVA

SMILES	IC50 (Aurora kinase C)	IC50 (Aurora kinase A)	IC50 (Aurora kinase B)
O=Nc1c(-c2c(O)[nH]c3c(I)cccc23)[nH]c2ccccc12	0.6 µM	> 100 µM	10 µM
CC(=O)O/N=C1\C(c2c(O)[nH]c3ccccc23)=Nc2ccccc21	0.7 µM	2.3 µM	2.1 µM
O=C1C(c2c(O)[nH]c3c(F)cccc23)=Nc2ccccc21	> 100 µM	> 100 µM	> 100 µM
CO/N=C1\C(c2c(O)[nH]c3ccccc23)=Nc2ccccc21	0.4 µM	4.3 µM	3 µM
O=Nc1c(-c2c(O)[nH]c3c(F)cccc23)[nH]c2ccccc12	1 µM	2 µM	7 µM
O=Nc1c(-c2c(O)[nH]c3c(Cl)cccc23)[nH]c2ccccc12	0.9 µM	> 100 µM	8 µM
O=C1C(c2c(O)[nH]c3c(Br)cccc23)=Nc2ccccc21	> 100 µM	> 100 µM	> 100 µM
CO/N=C1\C(=C2\C(=O)Nc3c(Br)cccc32)Nc2ccccc21	> 100 µM	> 100 µM	> 100 µM
CO/N=C1\C(=C2\C(=O)Nc3c(Cl)cccc32)Nc2ccccc21	> 100 µM	> 100 µM	> 100 µM
CC(=O)O/N=C1\C(=C2\C(=O)Nc3c(F)cccc32)Nc2ccccc21	1 µM	20 µM	8 µM
CO/N=C1\C(=C2\C(=O)Nc3c(I)cccc32)Nc2ccccc21	> 100 µM	> 100 µM	> 100 µM
O=Nc1c(-c2c(O)[nH]c3c(Br)cccc23)[nH]c2ccccc12	0.7 µM		4.6 µM
O=C1C(c2c(O)[nH]c3c(Cl)cccc23)=Nc2ccccc21	> 100 µM	> 100 µM	> 100 µM
O=C1C(c2c(O)[nH]c3c(I)cccc23)=Nc2ccccc21	> 100 µM	> 100 µM	> 100 µM
CC(=O)O/N=C1\C(=C2\C(=O)Nc3c(I)cccc32)Nc2ccccc21	28 µM	> 100 µM	> 100 µM
CC(=O)O/N=C1\C(=C2\C(=O)Nc3c(Br)cccc32)Nc2ccccc21	4.5 µM	> 100 µM	20 µM
CC(=O)O/N=C1\C(=C2\C(=O)Nc3c(Cl)cccc32)Nc2ccccc21	> 100 µM	> 100 µM	> 100 µM
CO/N=C1\C(=C2\C(=O)Nc3c(F)cccc32)Nc2ccccc21	> 100 µM	> 100 µM	> 100 µM
O=C1Nc2cc(Br)ccc2/C1=C1/Nc2ccccc2/C1=N\O [6BIO]	0.2 µM		0.9 µM
O=Nc1c(-c2c(O)[nH]c3ccccc23)[nH]c2ccccc12 [INDIRUBIN-3-MONOXIME]	0.3 µM	4 µM	2.3 µM
